Only some compounds are listed: those with a hit (about 1.9% of all), similar ones and a draw of the others.
Fh CTSL1 inh = cathepsin L1 inhibition, PFM18AAP counter-screen; recombinant F. hepatica cathepsin L1, Z-Leu-Arg-MCA fluorescence; inhibition, % at 5.96 µM; 300,000 compounds, 0.49% hits;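 active means inhibition above the mean of all tested compounds plus 3 SD, set per screening campaign, cut at about 17% in these data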;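 further: 0% = plate median of test compound wells and 100% = 1 µM Z-Phe-Ala-diazomethylketone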
IMP-1 inh = blocks Pseudomonas aeruginosa IMP-1 metallo-beta-lactamase; purified IMP-1, nitrocefin hydrolysis, epi-absorbance fluorescence; inhibition, % at 5.6 µM; 290,000 compounds, 0.45% hits;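 active means inhibition above the mean plus 3 SD of all compounds in the same screening run, cut at about 4.5% in these data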;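 further: 0% = IMP-1 with DMSO and 100% = DMSO wells lacking enzyme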
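System: Purified IMP-1 | Read-out basis: Percent enzyme inhibition | Controls: IMP-1 with DMSO as 0%, enzyme-free DMSO as 100% | Replicates: One well per compound | Doses: 5.6 µM nominal single concentration | Detection: Epi-absorbance fluorescence, 480 nm excitation, 530 nm emission | Incubation: 25 °C, 15 min preincubation, 25 min reaction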
T cell modulator = T cell immune modulation candidate | 2C CD8+ T cell-vesicle binding, flow cytometry; stronger effect = lower value | response (vesicle binding), % at 7 µM | 330,000 compounds, 0.068% hits | AID 2052;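 active means response, share of CD8 T cells binding vesicles, and their 90th percentile fluorescence all below set limits, cut at about 80% in these data, passing the limit was not always enough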;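 further: values below 100% mean blocked vesicle binding to the CD8+ T cells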
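Material: 2C TCR transgenic mouse naive CD8+ T cells, MACS-purified. Also added: QL9-charged Drosophila Ld/ICAM-1/B7-1 vesicles. Timing: binding 1.5 h at 37 °C. Measured by: high-throughput flow cytometry with anti-B7-1 and anti-CD8 staining. Read-out: percent CD8+ FL2 mean versus row control. Controls: Unloaded micro-vesicles (low), QL9 vesicles with 0.7% DMSO (high).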
p-CIP stab down = p/CIP protein destabilization; Q05BA5; F442A p/CIP-EGFP cells, EGFP fluorescence, 16 h; decrease of EGFP signal, % at 10 µM; 290,000 compounds, 0.01% hits; AID 1984;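 active means EGFP signal decrease of at least 30% at 10 µM or well 3 SD below plate mean, unless failing retest; inactive means the rest, including hits failing retest or dose response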
VIM-2 inh = blocks Pseudomonas aeruginosa VIM-2 metallo-beta-lactamase; AID 1527; purified VIM-2, nitrocefin hydrolysis, epi-absorbance fluorescence; inhibition, % at 5.6 µM; 290,000 compounds, 0.89% hits;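 active means inhibition above the mean of all tested compounds plus 3 SD, cutoff set per screening run, cut at about 7.5% in these data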;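 further: red hydrolysis product quenches plate fluorescence so inhibitors raise well fluorescence; 0% = enzyme with DMSO and 100% = DMSO without enzyme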
SUMO HTRF inh = SUMOylation inhibition; HTRF SUMOylation assay, SAE1/SAE2 + UBC9, in vitro; inhibition, % at 35 µM; 290,000 compounds, 0.36% hits; in the data active means inhibition above about 50%, passing the limit was not always enough
Target sequence (P63279 whole entry, looked up): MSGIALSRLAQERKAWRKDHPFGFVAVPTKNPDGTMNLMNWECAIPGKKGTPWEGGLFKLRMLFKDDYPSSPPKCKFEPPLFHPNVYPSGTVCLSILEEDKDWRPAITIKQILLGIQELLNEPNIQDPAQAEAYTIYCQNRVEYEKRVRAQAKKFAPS
* = called active by the depositor; i = inactive; . = no result shown.

SMILES	Fh CTSL1 inh	IMP-1 inh	T cell modulator	p-CIP stab down	VIM-2 inh	SUMO HTRF inh
Cc1cc(CNC(=O)c2cccnc2Cl)c2ccccc2n1	17.5*	-2.9	259.8	-1.3	-1.8	24.1
CCN1/C(=C/c2ccc3cc(C)ccc3[n+]2C)Sc2ccc3sccc3c21	.	18.2*	.	-128.9	2.3	-29.1
C=CC[N+]1(CC(=O)NCc2ccc(NC(C)=O)cc2)CCOCC1	1.8	-1.5	143.5	-8.3	-0.8	9.6
O=C(NCc1cc([N+](=O)[O-])ccc1O)c1cc(-c2ccncc2)nc2ccccc12	-2.1	-3.6	319.4	3.4	-2.9	-6.5
COc1ccc2nc(C)cc(SCC(=O)N/N=C/c3ccc(O)cc3O)c2c1	4.5	-4.9	254.6	-2.0	-3.8	8.1
O=C(Nc1ccccc1N1CCN(C(=O)c2ccccc2)CC1)c1ccc(Cl)cc1	5.2	-3.3	278.5	-18.3	0.0	-5.2
Cc1[nH]c2ccccc2c1C(=O)C(C)OC(=O)C1CCC1 (stereo not given)	-0.9	.	223.4	.	.	.
Cc1cc(C)cc(NC(=O)COC(=O)CNC(=O)C2CCCCC2)c1	.	.	i	.	.	.
COc1ccc(CCNC(=O)c2ccccc2C(=O)NCCc2ccc(OC)c(OC)c2)cc1OC	-3.3	.	763.6	.	.	.
Cc1c(C)c2ccc(OCC(=O)NCCN3CCOCC3)c(C)c2oc1=O	1.7	0.1	i	-11.5	11.4*	4.8
CC(C)=C1C2CCC1C(C(=O)Nc1cc(C)cc(C)c1)C2C(=O)O (stereo not given)	-2.3	-1.8	138.8	18.1	9.4*	7.9
COc1ccc(CCNC(=O)Oc2ccccc2)cc1OC	17.7*	-0.1	126.3	-3.2	1.2	22.5
CCCCn1c2ccc(F)cc2c2nnc(SCCN3CCCCC3)nc21	.	-3.6	.	-8.5	8.4*	4.7
O=C1c2cc(F)ccc2-n2c1nc1ccccc1c2=O	16.9*	-1.2	i	-3.0	3.9	11.0
CCc1ccc(N2CC(C(=O)NC3CCCCC3C)CC2=O)cc1 (stereo not given)	5.7	-1.0	241.9	-14.4	-3.9	10.6
O=C(C[C@@H]1C/C=C\C[C@H](Cc2ccc(F)cc2)C(=O)OC[C@@H]2CCCN2C1=O)N[C@H](CO)Cc1ccccc1	.	.	925.9	.	.	.
Cn1ccc(C(=O)NC(=S)Nc2ccc([N+](=O)[O-])cc2O)n1	.	-2.2	380.8	-10.9	-4.7	6.2
CCOc1ccc(N=Cc2c(C)[nH]n(-c3nc4ccccc4[nH]3)c2=O)cc1	-0.8	7.2*	330.8	-15.0	-3.3	-48.9
C=CCNc1nc(-c2ccc([N+](=O)[O-])cc2)cs1	0.6	-0.8	109.4	-0.9	-2.1	-10.6
COc1ccc(NC(=O)COc2coc(CN3CCN(c4ccccc4)CC3)cc2=O)cc1	-0.7	.	329.6	.	.	.
O=C(NCc1ccco1)/C(=C/c1ccco1)NC(=O)c1ccco1	19.4*	-0.4	144.4	9.6	-3.1	2.1
CCCN1CCN(CCCNC(=O)c2cc3c(=O)oc4ccc(C)cc4c3s2)CC1	-5.6	-3.4	414.0	7.8	11.5*	.
CCc1nnc(NC(=O)c2cc(-c3ccco3)nc3ccccc23)s1	5.0	-2.9	258.7	-7.5	2.4	67.0*
N#CC1=C2SCN(c3ccccc3)CN2C(=O)CC1c1ccccc1Cl (stereo not given)	2.9	-1.6	591.9	0.5	-0.3	-8.1
COCCN(CCOC)S(=O)(=O)c1ccc(C(=O)Nc2nc(C)c(C(C)=O)s2)cc1	20.0*	-2.4	234.2	-6.1	-1.1	-14.0
SMILES	Fh CTSL1 inh	IMP-1 inh	T cell modulator	p-CIP stab down	VIM-2 inh	SUMO HTRF inh
COc1cc(/C=N/N=C(/N)c2nonc2N)cc(Br)c1OCc1cccc(C)c1	4.4	-2.0	155.9	-5.8	-2.8	-7.4
CCC(CO)n1c(=S)[nH]c2cc(OC)c(OC)cc2c1=O (stereo not given)	9.2	-0.5	272.5	-11.4	-2.5	8.8
CC1(C)Cn2c(nc(=O)c3c2NCN(CCc2ccccc2)C3)S1	2.0	-2.9	158.7	-11.0	-2.9	-2.2
CC(C)N1CCNCC1	-0.5	-2.2	383.8	4.2	-3.3	-0.7
CCN1CCN(Cc2c(O)ccc3c(=O)c(-c4ccccc4OC)coc23)CC1	1.5	-1.4	400.9	-12.7	-1.6	34.7
Cc1ccc(CC2C(=O)N(c3ncccn3)C(=O)C2C)cc1 (stereo not given)	-3.6	4.9*	290.3	-5.4	0.6	-2.4
O=C(CN1C(=O)NC2(CCOc3ccccc32)C1=O)c1ccc(F)cc1 (stereo not given)	-1.6	.	211.0	.	.	.
Cc1ccc(NC2=C(Cl)C(=O)OC2OC(=O)c2ccco2)cc1C (stereo not given)	54.1*	-2.5	274.9	-13.5	-3.0	15.2
CCc1ccccc1NC(=S)N1CCN(c2ccccc2F)CC1	18.7*	-3.8	206.3	0.5	-1.9	-29.6
C#CCOCCOCCOCCNc1nc(N2CCN(C(=O)[C@H]([C@@H](C)CC)n3cc([C@@H](N)CC(C)C)nn3)CC2)nc(N2CCN(C(=O)[C@H](Cc3cc4ccccc4[nH]3)n3cc([C@@H](N)Cc4ccc(O)cc4)nn3)CC2)n1	10.9	-3.9	361.4	-4.9	-4.4	-8.3
CCOc1cccc(C(=O)NC(=S)Nc2ccccc2)c1	2.4	-3.5	198.9	-10.6	-2.1	-7.6
C[N+]1([O-])[C@@H]2Cc3cc4c(cc3[C@@H]1Cc1cc3c(cc12)OCO3)OCO4 (stereo not given in full)	-2.4	.	550.6	5.8	.	-23.0
O=C(/C=C/c1cccs1)NNC(=O)c1ccccc1	.	.	30.6*	.	.	.
O=C(Nc1ccccc1N1CCN(C(=O)c2ccccc2)CC1)c1ccc(Br)o1	1.2	5.9*	452.7	-9.4	-2.9	6.1
O=C(NC1(O)C(=O)c2ccccc2C1=O)c1c(Cl)cccc1Cl	53.8*	-0.6	437.8	-3.8	-2.4	95.0*
COc1ccc(NC(=O)CN2C(=O)NC3(CCCC3)C2=O)cc1OC	-2.9	-3.2	678.1	-0.6	-1.8	18.1
CCc1nc(SCc2cccnc2)c2c(=O)n(C)c(=O)n(C)c2n1	2.4	-3.7	471.0	4.7	0.6	16.0
COCC(C)n1c(SCC(=O)NC(=O)Nc2ccc3c(c2)OCCO3)nc2ccccc2c1=O (stereo not given)	3.4	5.5*	304.1	4.8	-1.2	-11.0
O=[N+]([O-])c1ccc(Sc2cccc[n+]2[O-])c2nonc12	.	-0.6	.	-76.8	-2.3	66.5*
C#CCOCCOCCOCCNc1nc(N2CCN(C(=O)[C@H]([C@@H](C)CC)n3cc([C@@H](N)Cc4ccc(O)cc4)nn3)CC2)nc(N2CCN(C(=O)[C@H](Cc3cc4ccccc4[nH]3)n3cc([C@@H](N)CC(C)C)nn3)CC2)n1	50.7*	.	753.1	.	.	.
O=C(Cn1cc([N+](=O)[O-])cn1)NC1CCCCCC1	-0.7	-2.5	159.6	-8.8	-0.9	-12.2
CSc1nsc(SCC(=O)Nc2ccc(C(N)=O)cc2)n1	-0.2	-4.8	351.5	-7.1	-2.2	-0.7
CNC[C@H](CC1CCCCC1)NC[C@H](Cc1ccccc1)NCCC12CC3CC(CC(C3)C1)C2	1.5	15.7*	594.6	5.4	1.9	24.3
CCN1/C(=C/c2ccc3cc(C)ccc3[n+]2CC)Sc2cc(C)ccc21	.	-2.2	.	-724.7	-2.9	9.7
O=C(COC(=O)CNC(=O)C1CCCCC1)Nc1ccc2c(c1)OCCO2	33.8*	-3.9	i	2.1	-2.8	1.5
O=C(NN1C(=O)C2C3C=CC(C3)C2C1=O)c1ccccc1 (stereo not given)	1.5	-3.5	92.0	10.2	-3.4	-7.2
Cc1ccc(C(=O)CCC(=O)OCC(=O)NNC(=O)c2ccc([N+](=O)[O-])cc2)cc1	.	.	245.4	.	.	.
COc1cc(C(=O)Nc2ccc(C)cn2)c([N+](=O)[O-])cc1OC	-0.2	-1.7	477.6	3.2	-1.2	-0.8
